Test results published in ChEMBL document CHEMBL4765360, “Design, synthesis and biological evaluation of novel potent STAT3 inhibitors based on BBI608 for cancer therapy” (Eur J Med Chem, 2020).
pIC50: −log10 of the molar value. Activity calls are given as the source filed them. No cut-off for these calls is given here.

Experiments:
MDA-MB-468 = test: Antiproliferative activity against human MDA-MB-468 cells overexpressing STAT3 assessed as reduction in cell growth incubated for 48 hrs by CCK-8 assay; assay type: functional, cell-based; details: MDA-MB-468, 48 h
Outline: (§1)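 Cells seeded at 5000-7000/well and allowed to settle for 8 h at 37 °C, 5% CO2. Graded compound concentrations were then added in triplicate (DMSO <0.1%) for 48 h. Medium was replaced with 10% CCK-8 for 4 h (MDA-MB-231, MDA-MB-468) or 1 h (HepG2), and A450 was read. IC50 is mean ± SD of at least three independent experiments. HepG2 was grown in high-glucose DMEM with 10% FBS.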

HepG2 = test: Antiproliferative activity against human HepG2 cells overexpressed STAT3 assessed as reduction in cell growth incubated for 48 hrs by CCK-8 assay; assay type: functional, cell-based; details: HepG2, 48 h; outline: as §1
MDA-MB-231 [1] = test: Antiproliferative activity against human MDA-MB-231 cells overexpressing STAT3 assessed as reduction in cell growth incubated for 48 hrs by CCK-8 assay; assay type: functional, cell-based; details: MDA-MB-231, 48 h; outline: as §1
[2] = molecular target: T1, Signal transducer and activator of transcription 3 (Homo sapiens, UniProt P40763); test: Inhibition of STAT3 in human MDA-MB-231 cells assessed as reduction in c-myc expression incubated for 24 hrs by Western blot analysis; assay type: cell-based; details: dose 0.75-3 µM
Outline: (§2)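 MDA-MB-231 cells treated with a range of concentrations for 24 h. RIPA lysates with PMSF, 40 µg protein/lane, on 10% SDS-PAGE, then PVDF. Blocked in 5% milk/TBST for 2 h. Primary antibodies to STAT3, p-STAT3(Y705), STAT1, p-STAT1(Y701), c-Myc and Cyclin D1 overnight at 4 °C; GAPDH as loading control. HRP secondary for 1 h; ECL detection.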

MDA-MB-231 [3] = test: Effect on STAT1 expression in human MDA-MB-231 cells at 0.75 to 3 uM incubated for 24 hrs by Western blot analysis; assay type: functional, cell-based; details: dose 0.75-3 µM; outline: as §2
MDA-MB-231 [4] = test: Effect on STAT3 expression in human MDA-MB-231 cells at 0.75 to 3 uM incubated for 24 hrs by Western blot analysis; assay type: functional, cell-based; details: dose 0.75-3 µM; outline: as §2
[5] = molecular target: T1, Signal transducer and activator of transcription 3; test: Inhibition of STAT3 in human MDA-MB-231 cells assessed as reduction in STAT3 Y705 phosphorylation incubated for 24 hrs by Western blot analysis; assay type: cell-based; details: dose 0.75-3 µM; outline: as §2
[6] = molecular target: T2, Signal transducer and activator of transcription 1-alpha/beta (Homo sapiens) (UniProt P42224); test: Inhibition of STAT1 in human MDA-MB-231 cells assessed as reduction in STAT1 Y701 phosphorylation at 0.75 to 3 uM incubated for 24 hrs by Western blot analysis; assay type: cell-based; details: dose 0.75-3 µM; outline: as §2
T2 sequence (whole entry): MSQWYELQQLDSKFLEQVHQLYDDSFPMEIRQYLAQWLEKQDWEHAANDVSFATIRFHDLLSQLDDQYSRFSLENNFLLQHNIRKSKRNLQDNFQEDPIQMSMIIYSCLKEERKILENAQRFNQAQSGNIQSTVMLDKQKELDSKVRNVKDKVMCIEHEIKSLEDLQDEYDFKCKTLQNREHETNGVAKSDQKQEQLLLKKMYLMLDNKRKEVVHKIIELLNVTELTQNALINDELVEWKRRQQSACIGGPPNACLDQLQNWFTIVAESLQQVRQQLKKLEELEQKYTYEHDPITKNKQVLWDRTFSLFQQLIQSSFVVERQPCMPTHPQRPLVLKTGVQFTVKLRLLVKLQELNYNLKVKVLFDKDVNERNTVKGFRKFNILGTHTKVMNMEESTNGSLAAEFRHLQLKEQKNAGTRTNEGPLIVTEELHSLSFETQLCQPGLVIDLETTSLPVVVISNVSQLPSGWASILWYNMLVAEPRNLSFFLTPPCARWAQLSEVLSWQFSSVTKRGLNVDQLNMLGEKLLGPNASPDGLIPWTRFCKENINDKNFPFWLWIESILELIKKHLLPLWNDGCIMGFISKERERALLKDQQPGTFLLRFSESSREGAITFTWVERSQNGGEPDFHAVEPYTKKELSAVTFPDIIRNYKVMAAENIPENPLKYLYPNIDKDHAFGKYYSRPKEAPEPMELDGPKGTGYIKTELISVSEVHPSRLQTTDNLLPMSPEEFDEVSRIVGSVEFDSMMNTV

[7] = molecular target: T1, Signal transducer and activator of transcription 3; test: Inhibition of STAT3 in human MDA-MB-231 cells assessed as reduction in Cyclin D1 expression incubated for 24 hrs by Western blot analysis; assay type: cell-based; details: dose 0.75-3 µM; outline: as §2
[8] = molecular target: T1, Signal transducer and activator of transcription 3; test: Displacement of 5-FAM-GpYLPQTV-NH2 from His-tagged STAT3 (unknown origin) (127 to 722 residues) incubated for 30 mins followed by fluorescent peptide probe addition and measured after 1 hr by fluorescence polarization based competition binding assay

T1 sequence (P40763 whole entry): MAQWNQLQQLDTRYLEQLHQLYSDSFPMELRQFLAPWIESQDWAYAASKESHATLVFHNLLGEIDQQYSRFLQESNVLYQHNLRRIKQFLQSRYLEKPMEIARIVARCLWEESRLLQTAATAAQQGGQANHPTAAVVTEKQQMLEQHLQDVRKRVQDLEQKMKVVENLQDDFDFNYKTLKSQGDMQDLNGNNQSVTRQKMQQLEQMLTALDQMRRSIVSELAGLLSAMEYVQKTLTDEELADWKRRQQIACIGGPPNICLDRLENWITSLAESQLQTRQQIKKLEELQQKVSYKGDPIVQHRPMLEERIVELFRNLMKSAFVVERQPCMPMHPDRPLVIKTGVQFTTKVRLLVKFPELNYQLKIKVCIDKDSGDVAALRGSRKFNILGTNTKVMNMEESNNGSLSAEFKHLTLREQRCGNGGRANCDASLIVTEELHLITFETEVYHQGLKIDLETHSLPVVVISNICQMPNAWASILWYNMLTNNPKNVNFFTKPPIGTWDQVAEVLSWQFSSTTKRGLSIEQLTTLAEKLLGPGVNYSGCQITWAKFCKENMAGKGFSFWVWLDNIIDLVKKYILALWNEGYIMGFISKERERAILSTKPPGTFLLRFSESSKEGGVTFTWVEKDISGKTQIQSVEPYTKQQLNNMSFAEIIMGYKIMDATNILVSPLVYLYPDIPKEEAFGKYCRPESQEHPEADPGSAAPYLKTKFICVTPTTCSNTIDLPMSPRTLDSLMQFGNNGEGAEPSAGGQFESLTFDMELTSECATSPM

| Structure (SMILES) | pIC50 (MDA-MB-468) | pIC50 (HepG2) | pIC50 (MDA-MB-231 [1]) | further results |
| --- | --- | --- | --- | --- |
| CC(=O)c1cc2c(o1)C(=O)C(Nc1cccc(C)c1)=CC2=O | 5.34 | 5.26 | 5.58 | – |
| CC(=O)c1cc2c(o1)C(=O)C(Nc1ccc(F)cc1)=CC2=O | 5.11 | 5.10 | 5.49 | – |
| CC(=O)c1cc2c(o1)C(=O)C(NC1CCCCC1)=CC2=O | 5.38 | 5.18 | 5.54 | – |
| CC(=O)c1cc2c(o1)C(=O)C(NC1CCC1)=CC2=O | 5.05 | 5.17 | 5.31 | – |
| COc1ccc(NC2=CC(=O)c3cc(C(C)=O)oc3C2=O)c(C)c1 | 5.53 | 5.23 | 5.61 | – |
| O=[N+]([O-])c1ccc2c(c1)S(=O)(=O)C=C2 | 5.72 | – | 5.58 | – |
| CC(=O)c1cc2c(o1)C(=O)C(Nc1ccc(C)c(C)c1)=CC2=O | 5.73 | 5.09 | 5.60 | – |
| CC(=O)c1cc2c(o1)C(=O)C(Nc1cc(C)cc(F)c1)=CC2=O | 5.68 | 5.25 | 5.58 | – |
| CC(=O)c1cc2c(o1)C(=O)C(Nc1ccc(C(F)(F)F)cc1)=CC2=O | 5.64 | 5.21 | 5.43 | – |
| CC(=O)c1cc2c(o1)C(=O)C(Nc1ccccc1C(F)(F)F)=CC2=O | 5.76 | 5.39 | 5.51 | – |
| CC(=O)c1cc2c(o1)C(=O)C(Nc1cccc(F)c1)=CC2=O | 5.60 | 5.27 | 5.46 | – |

The next compounds have a higher pIC50 (MDA-MB-231 [1]) than those just listed; values first:

| pIC50 (MDA-MB-468) | pIC50 (HepG2) | pIC50 (MDA-MB-231 [1]) | Structure (SMILES) | further results |
| --- | --- | --- | --- | --- |
| 5.82 | 5.70 | 6.17 | COc1cc(C)c(NC2=CC(=O)c3cc(C(C)=O)oc3C2=O)c(C)c1 | – |
| 5.61 | 5.47 | 5.70 | CCc1ccccc1NC1=CC(=O)c2cc(C(C)=O)oc2C1=O | – |
| 5.48 | 5.10 | 5.73 | CC(=O)c1cc2c(o1)C(=O)C(Nc1c(C)cccc1C)=CC2=O | – |
| 5.93 | 5.98 | 5.95 | CC(=O)c1cc2c(o1)C(=O)C(Nc1ccc(OC(C)C)cc1)=CC2=O | – |
| 5.81 | 5.63 | 5.83 | COc1cccc(NC2=CC(=O)c3cc(C(C)=O)oc3C2=O)c1 | – |
| – | 6.08 | 6.15 | CC(=O)c1cc2c(o1)C(=O)c1ccccc1C2=O [NAPABUCASIN] | – |
| 6.14 | 5.92 | 6.25 | CC(=O)c1cc2c(o1)C(=O)C(Nc1ccccc1C)=CC2=O | inhibition [2]: Dose-dependent effect; Activity (MDA-MB-231 [3]): inactive; Activity (MDA-MB-231 [4]): inactive; inhibition [5]: Dose-dependent effect; inhibition [6]: inactive; inhibition [7]: Dose-dependent effect; pIC50 [8]: 5.26; inhibition ([8]; time 1.5 hrs): Dose-dependent effect |
| 5.98 | 5.62 | 6.04 | COc1ccccc1NC1=CC(=O)c2cc(C(C)=O)oc2C1=O | – |
| 5.71 | 5.74 | 6.03 | CC(=O)c1cc2c(o1)C(=O)C(NC1CC1)=CC2=O | – |
| 5.61 | 5.14 | 5.91 | CC(=O)c1cc2c(o1)C(=O)C(NC1CCCC1)=CC2=O | – |
| 5.74 | 5.82 | 5.82 | CC(=O)c1cc2c(o1)C(=O)C(Nc1ccc(N(C)C)cc1)=CC2=O | – |
| 5.70 | 5.59 | 5.63 | CC(=O)c1cc2c(o1)C(=O)C(Nc1ccccc1F)=CC2=O | – |
| 5.99 | 5.81 | 5.94 | CC(=O)c1cc2c(o1)C(=O)C(Nc1ccccc1)=CC2=O | – |
| 5.51 | 5.73 | 6.05 | CC(=O)c1cc2c(o1)C(=O)C(Nc1ccc(C)cc1)=CC2=O | – |
| 5.49 | 5.17 | 5.68 | CC(=O)c1cc2c(o1)C(=O)C(NC1CCOCC1)=CC2=O | – |
| 5.94 | 5.70 | 5.82 | CC(=O)c1cc2c(o1)C(=O)C(Nc1cccc(C(F)(F)F)c1)=CC2=O | – |
